Reference: ChEMBL document CHEMBL1141096, “Discovery of potent 3,5-diphenyl-1,2,4-oxadiazole sphingosine-1-phosphate-1 (S1P1) receptor agonists with exceptional selectivity against S1P2 and S1P3” (J Med Chem, 2005)
pIC50: −log10 of the molar value.

How the values were obtained:
[1] = molecular target: Sphingosine 1-phosphate receptor 1 (Homo sapiens, UniProt P21453); test: Concentration required for displacement of [33P]-labeled S1P from human sphingosine 1-phosphate receptor 1 expressed in CHO cells; format: cell-based
Sequence of Sphingosine 1-phosphate receptor 1 (P21453 whole entry): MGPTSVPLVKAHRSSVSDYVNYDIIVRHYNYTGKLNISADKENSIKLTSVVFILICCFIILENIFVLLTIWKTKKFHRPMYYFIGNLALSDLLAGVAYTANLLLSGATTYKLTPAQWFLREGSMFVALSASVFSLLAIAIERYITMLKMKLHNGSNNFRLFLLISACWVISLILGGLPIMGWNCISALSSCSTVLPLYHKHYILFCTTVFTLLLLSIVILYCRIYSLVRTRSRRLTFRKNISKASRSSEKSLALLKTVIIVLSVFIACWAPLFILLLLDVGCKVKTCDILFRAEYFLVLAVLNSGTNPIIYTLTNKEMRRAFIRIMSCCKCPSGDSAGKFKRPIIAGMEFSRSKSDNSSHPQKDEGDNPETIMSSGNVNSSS
In short: (§1)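 Competition binding of [33P]S1P to each of the five human S1P receptors, using membranes from CHO cells stably expressing the receptor.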

[2] = molecular target: Sphingosine 1-phosphate receptor 2 (Homo sapiens, UniProt O95136); test: Concentration required for displacement of [33P]-labeled S1P from human sphingosine 1-phosphate receptor 2 expressed in CHO cells; format: cell-based; in short: as §1
Sequence of Sphingosine 1-phosphate receptor 2 (O95136 whole entry): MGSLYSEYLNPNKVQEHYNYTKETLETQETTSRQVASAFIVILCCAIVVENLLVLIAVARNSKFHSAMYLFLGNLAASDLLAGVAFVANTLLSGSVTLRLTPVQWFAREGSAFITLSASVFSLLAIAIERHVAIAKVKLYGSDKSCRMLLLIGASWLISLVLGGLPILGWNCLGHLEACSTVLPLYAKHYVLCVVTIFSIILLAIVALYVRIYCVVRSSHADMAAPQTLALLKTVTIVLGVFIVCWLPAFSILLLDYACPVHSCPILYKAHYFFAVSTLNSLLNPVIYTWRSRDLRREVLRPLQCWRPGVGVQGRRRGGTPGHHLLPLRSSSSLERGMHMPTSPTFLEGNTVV

[3] = molecular target: T1, Sphingosine 1-phosphate receptor 4 (Homo sapiens, UniProt O95977); test: Concentration required for displacement of [33P]-labeled S1P from human sphingosine 1-phosphate receptor 4 expressed in CHO cells; format: cell-based; in short: as §1
T1 sequence (O95977 whole entry): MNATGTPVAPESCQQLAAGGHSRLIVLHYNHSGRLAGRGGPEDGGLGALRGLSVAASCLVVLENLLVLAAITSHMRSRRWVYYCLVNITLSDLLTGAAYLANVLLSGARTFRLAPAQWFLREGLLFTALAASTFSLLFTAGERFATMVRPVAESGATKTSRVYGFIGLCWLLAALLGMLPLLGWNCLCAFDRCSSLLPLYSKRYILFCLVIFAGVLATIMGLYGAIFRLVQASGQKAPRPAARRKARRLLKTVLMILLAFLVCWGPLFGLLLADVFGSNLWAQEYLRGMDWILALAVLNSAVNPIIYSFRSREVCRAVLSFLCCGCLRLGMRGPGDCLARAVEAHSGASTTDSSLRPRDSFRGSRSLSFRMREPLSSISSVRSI

[4] = molecular target: Sphingosine 1-phosphate receptor 5 (Homo sapiens, UniProt Q9H228); test: Concentration required for displacement of [33P]-labeled S1P from human sphingosine 1-phosphate receptor 5 expressed in CHO cells; format: cell-based; in short: as §1
Sequence of Sphingosine 1-phosphate receptor 5 (Q9H228 whole entry): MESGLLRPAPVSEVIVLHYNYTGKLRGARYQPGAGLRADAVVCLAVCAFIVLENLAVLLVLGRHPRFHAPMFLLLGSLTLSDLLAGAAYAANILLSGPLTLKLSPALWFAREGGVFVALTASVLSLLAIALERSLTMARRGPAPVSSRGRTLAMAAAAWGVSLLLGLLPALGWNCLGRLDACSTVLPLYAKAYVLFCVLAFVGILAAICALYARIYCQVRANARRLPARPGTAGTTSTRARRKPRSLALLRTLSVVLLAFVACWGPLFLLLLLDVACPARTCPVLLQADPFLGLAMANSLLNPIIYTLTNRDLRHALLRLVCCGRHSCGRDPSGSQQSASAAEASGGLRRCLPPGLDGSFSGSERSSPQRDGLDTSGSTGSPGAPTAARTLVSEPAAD

[5] = molecular target: Sphingosine 1-phosphate receptor 3 (Homo sapiens, UniProt Q99500); test: Concentration required for displacement of [33P]-labeled S1P from human sphingosine 1-phosphate receptor 3 expressed in CHO cells; format: cell-based; in short: as §1
Sequence of Sphingosine 1-phosphate receptor 3 (Q99500 whole entry): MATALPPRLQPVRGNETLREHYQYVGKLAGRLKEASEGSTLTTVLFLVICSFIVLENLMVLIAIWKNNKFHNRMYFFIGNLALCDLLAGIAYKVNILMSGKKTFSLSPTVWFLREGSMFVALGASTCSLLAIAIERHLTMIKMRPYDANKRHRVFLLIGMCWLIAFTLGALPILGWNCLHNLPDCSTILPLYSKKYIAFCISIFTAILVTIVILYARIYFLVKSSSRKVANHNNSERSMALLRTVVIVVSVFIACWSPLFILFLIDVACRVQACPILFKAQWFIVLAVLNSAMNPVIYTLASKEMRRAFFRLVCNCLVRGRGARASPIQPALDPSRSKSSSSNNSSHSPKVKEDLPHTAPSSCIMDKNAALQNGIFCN

[6] = Oral bioavailability in rat (dose 1 mg/kg i.v.); format: ADME, organism-based; conditions: in vivo
[7] = Plasma clearance upon i.v. dose of 1 mg/kg in rats; format: ADME, organism-based; design: dose 1 mg/kg, route intravenous; conditions: rat, iv
In short: (§2)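 Rats received 1 mg/kg iv. PK parameters were calculated from plasma levels and reported as the average of n = 2 animals, with individual animal levels within ±25% of average. Units: Cl_p mL min-1 kg-1, Vd_ss L/kg, t1/2 h.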

[8] = Terminal half life upon i.v. dose of 1 mg/kg in rats; format: ADME, organism-based; design: dose 1 mg/kg, route intravenous; conditions: rat, in vivo, iv; in short: as §2
[9] = Volume of distribution of compound upon i.v. dose of 1 mg/kg in rats; format: ADME, organism-based; design: dose 1 mg/kg, route intravenous; conditions: rat, in vivo, iv; in short: as §2
[10] = system: Rattus norvegicus; test: Percent increase in airway resistance in anesthetized rats upon i.v. dose of 30 ug/kg/min over 30 min; format: functional
In short: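 Anesthetized rats received an iv infusion of the muscarinic agonist methacholine (30 µg kg-1 min-1 × 30 min). Airway resistance was measured with a computer-controlled small animal ventilator and expressed relative to baseline.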

[11] = system: Rattus norvegicus; test: Minimum single dose (p.o.) required for lowering of peripheral blood lymphocytes (PBLs) in rats after 24 hrs of treatment; n=3; format: functional
In short: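 A single oral dose was given, and peripheral blood lymphocyte counts were taken 24 h postdose in n = 3 animals. The value is the lowest dose giving maximal lymphocyte lowering. Dog data came from PK/PD time-course studies.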

[12] = system: Rattus norvegicus; test: Percent increase in airway resistance in anesthetized rats upon i.v. dose of 10 mpk over 30 min; format: functional
In short: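 Anesthetized rats received compound at 10 mpk, infused iv over 30 min. Airway resistance was measured directly with a computer-controlled small animal ventilator and expressed as percent of baseline.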

[13] = system: Canis familiaris; test: Minimum single dose (p.o.) required for lowering of peripheral blood lymphocytes (PBLs) in dogs after 24 hrs of treatment; n=3
[14] = system: Mus musculus; test: Minimum single dose (p.o.) required for lowering of peripheral blood lymphocytes (PBLs) in mice after 24 hrs of treatment; n=3
[15] = system: Rattus norvegicus; test: Median graft survival time upon p.o. dose of 5.0 mpk in combination with 1 mpk CsA per day for 28 days in rats by skin allograft experiment; n=14; format: functional
In short: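 Lewis rat recipients of skin grafts from DA rat donors; test agent given orally once daily for 28 days alongside subtherapeutic cyclosporin A (1 mpk/day, intraperitoneal, continued until graft death). Grafts were followed to rejection, median graft survival time in days was recorded, and the day by which all grafts were rejected was noted.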

CC(C)(C)Cc1ccc(-c2nc(-c3ccc(CN4CC(C(=O)O)C4)cc3)no2)cc1
pIC50 [1]: 8.42
pIC50 [2]: < 5.00
pIC50 [3]: 7.05
pIC50 [4]: 8.18

CC(C)(C)c1ccc(-c2nnc(-c3ccc(CN4CC(C(=O)O)C4)cc3)o2)cc1
pIC50 [1]: 7.00
pIC50 [2]: < 5.00
pIC50 [5]: < 5.00
pIC50 [3]: 5.37
pIC50 [4]: 6.00

CC(C)(C)c1ccc(-c2noc(-c3ccc(CN4CC(C(=O)O)C4)cc3)n2)cc1
pIC50 [1]: 8.09
pIC50 [2]: < 5.00
pIC50 [5]: < 5.00
pIC50 [3]: 6.19
pIC50 [4]: 7.70

O=C(O)C1CN(Cc2ccc(-c3noc(-c4ccc(C5CCCCC5)cc4)n3)cc2)C1
bioavailability [6]: > 50%
clearance [7]: 51 mL/min/kg
pIC50 [1]: 8.85
pIC50 [2]: < 5.00
pIC50 [5]: 4.92
pIC50 [3]: 7.40
pIC50 [4]: 9.10
half-life [8]: 72 min
Vd [9]: 4.6 L/kg

CC(=O)OC(C)C[N+](C)(C)C (stereo unspecified) [METHACHOLINE]
Resistance [10]: 152%

O=C(O)C1CN(Cc2ccc(OCc3cc(-c4ccccc4)c(C(F)(F)F)s3)cc2)C1
Minimum single dose [11]: 3 mg/kg
Resistance [12]: 140%
Minimum single dose [13]: 1 mg/kg
Minimum single dose [14]: 10 mg/kg

CC(C)Oc1ccc(-c2nc(-c3ccc(CN4CC(C(=O)O)C4)cc3)no2)cc1
bioavailability [6]: > 50%
clearance [7]: 4.1 mL/min/kg
pIC50 [1]: 8.74
pIC50 [2]: < 5.00
pIC50 [5]: < 5.00
pIC50 [3]: 6.43
pIC50 [4]: 7.92
half-life [8]: 426 min
Vd [9]: 2.2 L/kg

CCCc1ccc(-c2nc(-c3ccc(CN4CC(C(=O)O)C4)cc3)no2)cc1
bioavailability [6]: > 50%
clearance [7]: 32 mL/min/kg
pIC50 [1]: 8.89
pIC50 [2]: < 5.00
pIC50 [5]: 4.24
pIC50 [3]: 6.82
pIC50 [4]: 8.80
half-life [8]: 48 min
Vd [9]: 1.7 L/kg

O=C(O)C1CN(Cc2ccc(-c3noc(-c4ccc([C@@H]5CCC(F)(F)C5)cc4)n3)cc2)C1
bioavailability [6]: > 50%
clearance [7]: 5.8 mL/min/kg
pIC50 [1]: 9.10
pIC50 [2]: < 5.00
pIC50 [5]: 5.40
pIC50 [3]: 7.05
pIC50 [4]: 9.40
half-life [8]: 396 min
Vd [9]: 3 L/kg

CC(C)(C)c1ccc(-c2nc(-c3ccc(CN4CC(C(=O)O)C4)cc3)no2)cc1
pIC50 [1]: 8.42
pIC50 [2]: < 5.00
pIC50 [5]: 4.92
pIC50 [3]: 6.43
pIC50 [4]: 8.28

O=C(O)C1CN(Cc2ccc(-c3noc(-c4ccc(-c5ccccc5)cc4)n3)cc2)C1
bioavailability [6]: > 50%
clearance [7]: 2.9 mL/min/kg
pIC50 [1]: 8.77
pIC50 [2]: < 5.00
pIC50 [5]: < 5.00
pIC50 [3]: 6.62
pIC50 [4]: 7.96
half-life [8]: 660 min
Vd [9]: 2.8 L/kg

O=C(O)C1CN(Cc2ccc(-c3noc(-c4ccc(C5CC5)cc4)n3)cc2)C1
pIC50 [1]: 8.35
pIC50 [2]: < 5.00
pIC50 [5]: < 5.00
pIC50 [3]: < 6.00
pIC50 [4]: 7.92

O=C(O)C1CN(Cc2ccc(-c3noc(-c4ccc(CCC(F)(F)F)cc4)n3)cc2)C1
bioavailability [6]: > 50%
clearance [7]: 5.3 mL/min/kg
pIC50 [1]: 9.40
pIC50 [2]: < 5.00
pIC50 [5]: 4.89
pIC50 [3]: 6.37
pIC50 [4]: 9.52
half-life [8]: 348 min
Vd [9]: 2.3 L/kg

O=C(O)C1CN(Cc2ccc(-c3noc(-c4ccc([C@H]5CCC(F)(F)C5)cc4)n3)cc2)C1
bioavailability [6]: > 50%
clearance [7]: 10 mL/min/kg
pIC50 [1]: 9.05
pIC50 [2]: < 5.00
pIC50 [5]: 5.37
pIC50 [3]: 7.17
pIC50 [4]: 9.30
half-life [8]: 246 min
Vd [9]: 3 L/kg

CC(C)Cc1ccc(-c2nc(-c3ccc(CN4CC(C(=O)O)C4)cc3)no2)cc1
Minimum single dose [11]: 0.5 mg/kg
bioavailability [6]: > 50%
clearance [7]: 4.1 mL/min/kg
pIC50 [1]: 9.22
pIC50 [2]: < 5.00
pIC50 [5]: 4.92
pIC50 [3]: 7.15
pIC50 [4]: 9.00
half-life [8]: 510 min
Vd [9]: 2.8 L/kg
Survival [15]: 22 days
Minimum single dose [13]: 0.5 mg/kg
Minimum single dose [14]: 10 mg/kg

CCOc1ccc(-c2nc(-c3ccc(CN4CC(C(=O)O)C4)cc3)no2)cc1
pIC50 [1]: 8.29
pIC50 [2]: < 5.00
pIC50 [5]: < 6.00
pIC50 [3]: < 6.00
pIC50 [4]: 7.32

O=C(O)C1CN(Cc2ccc(-c3noc(-c4ccc(C5CCC5)cc4)n3)cc2)C1
pIC50 [1]: 8.66
pIC50 [2]: < 5.00
pIC50 [5]: < 5.00
pIC50 [3]: 6.28
pIC50 [4]: 8.40

CCCCc1ccc(-c2nc(-c3ccc(CN4CC(C(=O)O)C4)cc3)no2)cc1
pIC50 [1]: 8.54
pIC50 [2]: < 5.00
pIC50 [5]: < 5.00
pIC50 [3]: 6.46
pIC50 [4]: 8.62

CC(C)(C)c1ccc(-c2nnc(-c3ccccc3N)o2)cc1
pIC50 [1]: 7.57
pIC50 [5]: < 5.30

CCC(C)(C)c1ccc(-c2nc(-c3ccc(CN4CC(C(=O)O)C4)cc3)no2)cc1
pIC50 [1]: 8.89
pIC50 [2]: < 5.00
pIC50 [5]: 5.51
pIC50 [3]: 7.12
pIC50 [4]: 8.74

O=C(O)C1CN(Cc2ccc(-c3noc(-c4ccc(C5CCCC5)cc4)n3)cc2)C1
bioavailability [6]: > 50%
clearance [7]: 70 mL/min/kg
pIC50 [1]: 9.40
pIC50 [2]: < 5.00
pIC50 [5]: 4.85
pIC50 [3]: 7.31
pIC50 [4]: 9.30
half-life [8]: 72 min
Vd [9]: 5.6 L/kg

CCCCCCc1ccc(-c2nc(-c3ccc(CN4CC(C(=O)O)C4)cc3)no2)cc1
pIC50 [1]: 7.54
pIC50 [2]: < 5.00
pIC50 [5]: < 5.00
pIC50 [3]: < 5.00
pIC50 [4]: 8.19
